Key:
Format in all cases: toxicity, cell-based
Fibroblast [1] = assay: Multiplex assay against human fibroblast
Outline: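 Values for tubulin, mitochondrial-mass and membrane-permeability phenotypes are per cents of cells with healthy nuclei. These cells were identified by CellPathfinder machine-learning gating of live cells that had been stained at seeding with Hoechst33342, BioTracker Green Microtubule Cytoskeleton Dye, MitoTracker Red and Annexin V Alexa Fluor 680 and imaged on a CQ1 microscope at 37°C and 5% CO2 after compound addition. The gating first set Hoechst high-intensity objects apart from normal cells, then split normal cells into healthy, pyknosed or fragmented nuclei, and pyknosed cells into mitotic or apoptotic.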

U2OS = assay: Incucyte cell viability with U2OS; conditions: human, 10 µM, compound concentration 10 uM; further: filed as whole numbers so only -1 and 0 and 1 occur
HEK-293T = assay: Incucyte cell viability with HEK293T; conditions: human, 10 µM, compound concentration 10 uM; further: filed as whole numbers so only -1 and 0 and 1 occur
Fibroblast [2] = assay: Incucyte cell viability with human fibroblast; conditions: 10 µM, compound concentration 10 uM; further: filed as whole numbers so only -1 and 0 and 1 occur
[3] = 12 h, 1 µM, compound concentration 1 uM, replicate 1
[4] = 12 h, 1 µM, compound concentration 1 uM, replicate 2
[5] = 12 h, 10 µM, compound concentration 10 uM, replicate 1
[6] = 12 h, 10 µM, compound concentration 10 uM, replicate 2
[7] = 24 h, 1 µM, compound concentration 1 uM, replicate 1
[8] = 24 h, 1 µM, compound concentration 1 uM, replicate 2
[9] = 24 h, 10 µM, compound concentration 10 uM, replicate 1
[10] = 24 h, 10 µM, compound concentration 10 uM, replicate 2
[11] = 48 h, 1 µM, compound concentration 1 uM, replicate 1
[12] = 48 h, 1 µM, compound concentration 1 uM, replicate 2
[13] = 48 h, 10 µM, compound concentration 10 uM, replicate 1
[14] = 48 h, 10 µM, compound concentration 10 uM, replicate 2
[15] = 0 h, replicate number 1, timepoint 0 hours
[16] = 18 h, replicate number 1, timepoint 18 hours
[17] = 24 h, replicate number 1, timepoint 24 hours
[18] = 6 h, replicate number 1, timepoint 6 hours

In the case of CCC(=O)O[C@]1(C(=O)SCF)[C@H](C)C[C@H]2[C@@H]3C[C@H](F)C4=CC(=O)C=C[C@]4(C)[C@@]3(F)[C@@H](O)C[C@@]21C [FLUTICASONE PROPIONATE], the “Population Apoptotic (%)” value (Fibroblast [1]; [3]) is reported as 71%, the “Population Fragmented Nuclei (%)” value (Fibroblast [1]; [3]) is reported as 22% and the “Population Healthy Nuclei (%)” value (Fibroblast [1]; [3]) is reported as 45%. For the same compound, the “Population Hoechst High Intensity Objects (%)” value (Fibroblast [1]; [3]) was 13%, the “Population Membrane Permeable-Phenotype (%)” value (Fibroblast [1]; [3]) was 33% and the “Population Mitochondria Different-Phenotype (%)” value (Fibroblast [1]; [3]) was 0%. For the same compound, the “Population Mitotic Cells (%)” value (Fibroblast [1]; [3]) was 28%, the “Population Normal (%)” value (Fibroblast [1]; [3]) was 86% and the “Population Pyknosed Nuclei (%)” value (Fibroblast [1]; [3]) was 31%. For the same compound, the “Population Tubulin-Different-Phenotype (%)” value (Fibroblast [1]; [3]) was 40%, the “Total Cell Count” value (Fibroblast [1]; [3]) was 76 and the “Population Fragmented Nuclei (%)” value (Fibroblast [1]; [4]) was 4%. For the same compound, the “Population Healthy Nuclei (%)” value (Fibroblast [1]; [4]) was 78%, the “Population Hoechst High Intensity Objects (%)” value (Fibroblast [1]; [4]) was 12% and the “Population Membrane Permeable-Phenotype (%)” value (Fibroblast [1]; [4]) was 3%. The “Population Mitochondria Different-Phenotype (%)” value (Fibroblast [1]; [4]) was 9%, the “Population Normal (%)” value (Fibroblast [1]; [4]) was 87% and the “Population Pyknosed Nuclei (%)” value (Fibroblast [1]; [4]) was 16%. The “Population Tubulin-Different-Phenotype (%)” value (Fibroblast [1]; [4]) was 9%, the “Total Cell Count” value (Fibroblast [1]; [4]) was 68 and the “Population Apoptotic (%)” value (Fibroblast [1]; [5]) was 62%. For the same compound, the “Population Fragmented Nuclei (%)” value (Fibroblast [1]; [5]) was 26%, the “Population Healthy Nuclei (%)” value (Fibroblast [1]; [5]) was 50% and the “Population Hoechst High Intensity Objects (%)” value (Fibroblast [1]; [5]) was 16%. For the same compound, the “Population Membrane Permeable-Phenotype (%)” value (Fibroblast [1]; [5]) was 38%, the “Population Mitochondria Different-Phenotype (%)” value (Fibroblast [1]; [5]) was 30% and the “Population Mitotic Cells (%)” value (Fibroblast [1]; [5]) was 37%. For the same compound, the “Population Normal (%)” value (Fibroblast [1]; [5]) was 83%, the “Population Pyknosed Nuclei (%)” value (Fibroblast [1]; [5]) was 23% and the “Population Tubulin-Different-Phenotype (%)” value (Fibroblast [1]; [5]) was 53%. For the same compound, the “Total Cell Count” value (Fibroblast [1]; [5]) was 149, the “Population Apoptotic (%)” value (Fibroblast [1]; [6]) was 28% and the “Population Fragmented Nuclei (%)” value (Fibroblast [1]; [6]) was 8%. The “Population Healthy Nuclei (%)” value (Fibroblast [1]; [6]) was 81%, the “Population Hoechst High Intensity Objects (%)” value (Fibroblast [1]; [6]) was 8% and the “Population Membrane Permeable-Phenotype (%)” value (Fibroblast [1]; [6]) was 3%. The “Population Mitochondria Different-Phenotype (%)” value (Fibroblast [1]; [6]) was 37%, the “Population Mitotic Cells (%)” value (Fibroblast [1]; [6]) was 71% and the “Population Normal (%)” value (Fibroblast [1]; [6]) was 92%. For the same compound, the “Population Pyknosed Nuclei (%)” value (Fibroblast [1]; [6]) was 10%, the “Population Tubulin-Different-Phenotype (%)” value (Fibroblast [1]; [6]) was 35% and the “Total Cell Count” value (Fibroblast [1]; [6]) was 48. The “Population Apoptotic (%)” value (Fibroblast [1]; [7]) was 66%, the “Population Fragmented Nuclei (%)” value (Fibroblast [1]; [7]) was 21% and the “Population Healthy Nuclei (%)” value (Fibroblast [1]; [7]) was 62%. The “Population Hoechst High Intensity Objects (%)” value (Fibroblast [1]; [7]) was 25%, the “Population Membrane Permeable-Phenotype (%)” value (Fibroblast [1]; [7]) was 28% and the “Population Mitochondria Different-Phenotype (%)” value (Fibroblast [1]; [7]) was 0%. The “Population Mitotic Cells (%)” value (Fibroblast [1]; [7]) was 33%, the “Population Normal (%)” value (Fibroblast [1]; [7]) was 74% and the “Population Pyknosed Nuclei (%)” value (Fibroblast [1]; [7]) was 16%. For the same compound, the “Population Tubulin-Different-Phenotype (%)” value (Fibroblast [1]; [7]) was 34%, the “Total Cell Count” value (Fibroblast [1]; [7]) was 75 and the “Population Apoptotic (%)” value (Fibroblast [1]; [8]) was 16%. The “Population Fragmented Nuclei (%)” value (Fibroblast [1]; [8]) was 3%, the “Population Healthy Nuclei (%)” value (Fibroblast [1]; [8]) was 84% and the “Population Hoechst High Intensity Objects (%)” value (Fibroblast [1]; [8]) was 11%. The “Population Membrane Permeable-Phenotype (%)” value (Fibroblast [1]; [8]) was 11%, the “Population Mitochondria Different-Phenotype (%)” value (Fibroblast [1]; [8]) was 11% and the “Population Mitotic Cells (%)” value (Fibroblast [1]; [8]) was 83%. The “Population Normal (%)” value (Fibroblast [1]; [8]) was 88%, the “Population Pyknosed Nuclei (%)” value (Fibroblast [1]; [8]) was 11% and the “Population Tubulin-Different-Phenotype (%)” value (Fibroblast [1]; [8]) was 20%. The “Total Cell Count” value (Fibroblast [1]; [8]) was 78, the “Population Apoptotic (%)” value (Fibroblast [1]; [9]) was 64% and the “Population Fragmented Nuclei (%)” value (Fibroblast [1]; [9]) was 30%. For the same compound, the “Population Healthy Nuclei (%)” value (Fibroblast [1]; [9]) was 50%, the “Population Hoechst High Intensity Objects (%)” value (Fibroblast [1]; [9]) was 12% and the “Population Membrane Permeable-Phenotype (%)” value (Fibroblast [1]; [9]) was 40%. The “Population Mitochondria Different-Phenotype (%)” value (Fibroblast [1]; [9]) was 27%, the “Population Mitotic Cells (%)” value (Fibroblast [1]; [9]) was 36% and the “Population Normal (%)” value (Fibroblast [1]; [9]) was 87%. For the same compound, the “Population Pyknosed Nuclei (%)” value (Fibroblast [1]; [9]) was 19%, the “Population Tubulin-Different-Phenotype (%)” value (Fibroblast [1]; [9]) was 47% and the “Total Cell Count” value (Fibroblast [1]; [9]) was 149. For the same compound, the “Population Apoptotic (%)” value (Fibroblast [1]; [10]) was 58%, the “Population Fragmented Nuclei (%)” value (Fibroblast [1]; [10]) was 5% and the “Population Healthy Nuclei (%)” value (Fibroblast [1]; [10]) was 78%. The “Population Hoechst High Intensity Objects (%)” value (Fibroblast [1]; [10]) was 8%, the “Population Membrane Permeable-Phenotype (%)” value (Fibroblast [1]; [10]) was 6% and the “Population Mitochondria Different-Phenotype (%)” value (Fibroblast [1]; [10]) was 31%. The “Population Mitotic Cells (%)” value (Fibroblast [1]; [10]) was 41%, the “Population Normal (%)” value (Fibroblast [1]; [10]) was 91% and the “Population Pyknosed Nuclei (%)” value (Fibroblast [1]; [10]) was 16%. For the same compound, the “Population Tubulin-Different-Phenotype (%)” value (Fibroblast [1]; [10]) was 25%, the “Total Cell Count” value (Fibroblast [1]; [10]) was 59 and the “Population Apoptotic (%)” value (Fibroblast [1]; [11]) was 54%. The “Population Fragmented Nuclei (%)” value (Fibroblast [1]; [11]) was 41%, the “Population Healthy Nuclei (%)” value (Fibroblast [1]; [11]) was 43% and the “Population Hoechst High Intensity Objects (%)” value (Fibroblast [1]; [11]) was 24%. The “Population Membrane Permeable-Phenotype (%)” value (Fibroblast [1]; [11]) was 25%, the “Population Mitochondria Different-Phenotype (%)” value (Fibroblast [1]; [11]) was 0% and the “Population Mitotic Cells (%)” value (Fibroblast [1]; [11]) was 45%. For the same compound, the “Population Normal (%)” value (Fibroblast [1]; [11]) was 75%, the “Population Pyknosed Nuclei (%)” value (Fibroblast [1]; [11]) was 15% and the “Population Tubulin-Different-Phenotype (%)” value (Fibroblast [1]; [11]) was 38%. For the same compound, the “Total Cell Count” value (Fibroblast [1]; [11]) was 95, the “Population Apoptotic (%)” value (Fibroblast [1]; [12]) was 100% and the “Population Fragmented Nuclei (%)” value (Fibroblast [1]; [12]) was 26%. For the same compound, the “Population Healthy Nuclei (%)” value (Fibroblast [1]; [12]) was 72%, the “Population Hoechst High Intensity Objects (%)” value (Fibroblast [1]; [12]) was 15% and the “Population Membrane Permeable-Phenotype (%)” value (Fibroblast [1]; [12]) was 5%. The “Population Mitotic Cells (%)” value (Fibroblast [1]; [12]) was 0%, the “Population Normal (%)” value (Fibroblast [1]; [12]) was 84% and the “Population Pyknosed Nuclei (%)” value (Fibroblast [1]; [12]) was 0%. For the same compound, the “Population Tubulin-Different-Phenotype (%)” value (Fibroblast [1]; [12]) was 26%, the “Total Cell Count” value (Fibroblast [1]; [12]) was 120 and the “Population Apoptotic (%)” value (Fibroblast [1]; [13]) was 75%. For the same compound, the “Population Fragmented Nuclei (%)” value (Fibroblast [1]; [13]) was 38%, the “Population Healthy Nuclei (%)” value (Fibroblast [1]; [13]) was 47% and the “Population Hoechst High Intensity Objects (%)” value (Fibroblast [1]; [13]) was 14%. The “Population Membrane Permeable-Phenotype (%)” value (Fibroblast [1]; [13]) was 29%, the “Population Mitochondria Different-Phenotype (%)” value (Fibroblast [1]; [13]) was 27% and the “Population Mitotic Cells (%)” value (Fibroblast [1]; [13]) was 25%. The “Population Normal (%)” value (Fibroblast [1]; [13]) was 85%, the “Population Pyknosed Nuclei (%)” value (Fibroblast [1]; [13]) was 14% and the “Population Tubulin-Different-Phenotype (%)” value (Fibroblast [1]; [13]) was 48%. For the same compound, the “Total Cell Count” value (Fibroblast [1]; [13]) was 167, the “Population Apoptotic (%)” value (Fibroblast [1]; [14]) was 100% and the “Population Fragmented Nuclei (%)” value (Fibroblast [1]; [14]) was 29%. For the same compound, the “Population Healthy Nuclei (%)” value (Fibroblast [1]; [14]) was 66%, the “Population Hoechst High Intensity Objects (%)” value (Fibroblast [1]; [14]) was 35% and the “Population Membrane Permeable-Phenotype (%)” value (Fibroblast [1]; [14]) was 11%. The “Population Mitochondria Different-Phenotype (%)” value (Fibroblast [1]; [14]) was 17%, the “Population Mitotic Cells (%)” value (Fibroblast [1]; [14]) was 0% and the “Population Normal (%)” value (Fibroblast [1]; [14]) was 64%. The “Population Pyknosed Nuclei (%)” value (Fibroblast [1]; [14]) was 3%, the “Population Tubulin-Different-Phenotype (%)” value (Fibroblast [1]; [14]) was 56% and the “Total Cell Count” value (Fibroblast [1]; [14]) was 176. For the same compound, the “Growth Rate” value (U2OS; [15]) was 0, the “Growth Rate” value (U2OS; 6 h, replicate number 2, timepoint 6 hours) was 1 and the “Growth Rate” value (U2OS; 12 h, replicate number 2, timepoint 12 hours) was 1. For the same compound, the “Growth Rate” value (U2OS; [16]) was 1, the “Growth Rate” value (U2OS; [17]) was 1 and the “Growth Rate” value (HEK-293T; [15]) was 1. For the same compound, the “Growth Rate” value (HEK-293T; 0 h, replicate number 2, timepoint 0 hours) was 0, the “Growth Rate” value (HEK-293T; [18]) was 0 and the “Growth Rate” value (HEK-293T; 12 h, replicate number 1, timepoint 12 hours) was 0. For the same compound, the “Growth Rate” value (HEK-293T; [16]) was 0, the “Growth Rate” value (HEK-293T; 18 h, replicate number 2, timepoint 18 hours) was 1 and the “Growth Rate” value (HEK-293T; [17]) was 0. The “Growth Rate” value (HEK-293T; 24 h, replicate number 2, timepoint 24 hours) was 1, the “Growth Rate” value (Fibroblast [2]; [15]) was 0 and the “Growth Rate” value (Fibroblast [2]; [18]) was 1. For the same compound, the “Growth Rate” value (Fibroblast [2]; [16]) was 1 and the “Growth Rate” value (Fibroblast [2]; [17]) was 1.
